Source: article PMC3181111 (ACS chemical neuroscience, 2011)

Test system: male C57BL/6J mice
Assay: Mouse tail suspension test
Assay type: in vivo
Conditions: 30 minutes, vs water vehicle
Method in brief: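 Mice suspended by the tail with adhesive tape from a metal bar 30 cm high. Drugs given i.p. 30 min before testing. Reference inhibitors were in sterile water; test compounds were in DMSO at 2% (0.01 mL/g) or 100% (0.002 mL/g). Immobility time was scored by a blinded observer from 6-min video, n = 7–9, with one-way ANOVA and Tukey posthoc.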

Structure (SMILES) | Immobility time in tail suspension test (3 mg/kg i.p.) | Immobility time in tail suspension test (10 mg/kg i.p.)
CNCCCN1c2ccccc2CCc2ccccc21 [desipramine] | decreased immobility times | –
COCCCC/C(=N\OCCN)c1ccc(C(F)(F)F)cc1 [fluvoxamine] | – | decreased immobility times
